Test results taken from ChEMBL document CHEMBL4130408, “Photoactivation provides a mechanistic explanation for pan-assay interference behaviour of 2-aminopyrroles in lipoxygenase inhibition” (Eur J Med Chem, 2017).
Activity calls are given as the source filed them. The rule behind the calls is not given here.

T1: Polyunsaturated fatty acid lipoxygenase ALOX15 (Homo sapiens) (UniProt P16050)
T1 sequence (whole entry): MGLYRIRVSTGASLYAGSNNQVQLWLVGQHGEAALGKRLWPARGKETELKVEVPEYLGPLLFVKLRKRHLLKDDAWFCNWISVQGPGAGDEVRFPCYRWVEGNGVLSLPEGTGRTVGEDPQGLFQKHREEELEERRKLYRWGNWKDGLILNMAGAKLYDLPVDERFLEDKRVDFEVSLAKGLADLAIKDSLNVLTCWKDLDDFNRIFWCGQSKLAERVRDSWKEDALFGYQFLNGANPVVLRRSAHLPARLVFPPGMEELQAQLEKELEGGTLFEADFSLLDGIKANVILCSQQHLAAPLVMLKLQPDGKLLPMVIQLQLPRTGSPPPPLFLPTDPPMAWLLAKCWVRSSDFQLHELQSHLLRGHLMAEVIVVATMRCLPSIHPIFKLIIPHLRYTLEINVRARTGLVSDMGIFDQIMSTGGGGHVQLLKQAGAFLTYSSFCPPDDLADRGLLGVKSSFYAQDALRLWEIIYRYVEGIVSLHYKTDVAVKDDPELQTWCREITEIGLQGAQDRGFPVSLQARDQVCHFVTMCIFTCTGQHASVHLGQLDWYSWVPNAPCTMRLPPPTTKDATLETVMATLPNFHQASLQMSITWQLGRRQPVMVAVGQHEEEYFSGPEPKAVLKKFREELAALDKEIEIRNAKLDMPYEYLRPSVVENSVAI

T2: Polyunsaturated fatty acid lipoxygenase ALOX15 (Homo sapiens, UniProt P16050)
T2 sequence (P16050 whole entry): T1 sequence (whole entry)

B1: Polyunsaturated fatty acid lipoxygenase ALOX15 (Homo sapiens), P16050 (protein)
chain: T1 sequence (whole entry)

Columns and labels:
[1] = molecular target: T1, Polyunsaturated fatty acid lipoxygenase ALOX15 (Homo sapiens); test: Inhibition of recombinant human 15-LOX-1 expressed in Escherichia coli BL21(DE3) at 10 uM preincubated with UV light at 254 nm for 2 to 10 mins followed by measuring UV absorbance of 13(S)-HpODE at 234 nm over 16 mins
In short: (§1)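 254 nm UV irradiation used as a control during preincubation of h-15-LOX-1 with inhibitor. Activity was then read as 13(S)-HpODE absorbance at 234 nm over 16 min, against a no-inhibitor control. Assay buffer 25 mM HEPES pH 7.4.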

[2] = test system: HCC-1.2; test: Cytotoxicity against human HCC1.2 cells assessed as growth inhibition after 48 hrs by neutral red assay; format: functional; details: for CC50: HCC-1.2, 48 h, read-out: LD50 (the source's name)
In short: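 HCC-1.2 hepatocarcinoma cells grown in RPMI1640 with 10% heat-inactivated FCS at 37 °C, 5% CO2. 2 × 10^5 cells/well seeded and grown 48 h. Viable cells quantified by neutral red (50 μg/mL) uptake from serum-free medium over 2 h. Dye dissolved in 1% acetic acid/70% ethanol, read as absorbance 560 minus 620 nm. Triplicate wells; three to five independent experiments; LD50 reported.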

[3] = test system: HCC-1.2; test: Photocytotoxicity against human HCC1.2 cells assessed as decrease in cell viability at 1 to 10 uM preincubated with day light for 10 mins measured after 48 hrs by neutral red assay; format: functional, cell-based
[4] = test system: HCC-1.2; test: Photocytotoxicity against human HCC1.2 cells assessed as growth inhibition at 1 to 10 uM after day light irradiation for 10 mins; format: functional, cell-based
[5] = molecular target: T1, Polyunsaturated fatty acid lipoxygenase ALOX15 (Homo sapiens); test: Inhibition of recombinant human 15-LOX-1 expressed in Escherichia coli BL21(DE3) at 10 uM preincubated with UV light at 365 nm followed by measuring UV absorbance of 13(S)-HpODE at 234 nm over 16 mins; details: TDE = time-dependent effect
In short: (§2)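 Light-sensitivity test: h-15-LOX-1 preincubated with inhibitor for 2, 5 and 10 min under daylight, 365 nm UV irradiation or darkness, in triplicate. Linoleic acid conversion to 13(S)-HpODE then followed at 234 nm over 16 min, relative to a no-inhibitor positive control. Buffer 25 mM HEPES pH 7.4. Experiments repeated at least twice.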

[6] = molecular target: T2, Polyunsaturated fatty acid lipoxygenase ALOX15; test: Inhibition of recombinant human 15-LOX-1 expressed in Escherichia coli BL21(DE3) using linoleic acid as substrate preincubated for 10 mins followed by substrate addition
[7] = molecular target: T1, Polyunsaturated fatty acid lipoxygenase ALOX15 (Homo sapiens); test: Inhibition of recombinant human 15-LOX-1 expressed in Escherichia coli BL21(DE3) assessed as residual activity at 10 uM preincubated in darkness followed by measuring UV absorbance of 13(S)-HpODE at 234 nm over 16 mins; in short: as §2
[8] = test system: HCC-1.2; test: Photocytotoxicity against human HCC1.2 cells assessed as decrease in cell viability at 1 to 10 uM preincubated with UV light at 365 nm for 10 mins measured after 48 hrs by neutral red assay; format: functional, cell-based
[9] = molecular target: T1, Polyunsaturated fatty acid lipoxygenase ALOX15 (Homo sapiens); test: Inhibition of recombinant human 15-LOX-1 expressed in Escherichia coli BL21(DE3) at 10 uM preincubated in light followed by measuring UV absorbance of 13(S)-HpODE at 234 nm over 16 mins; details: TDE = time-dependent effect; in short: as §2
[10] = molecular target: T1, Polyunsaturated fatty acid lipoxygenase ALOX15 (Homo sapiens); test: Inhibition of recombinant human 15-LOX-1 expressed in Escherichia coli BL21(DE3) at 15 uM preincubated with UV light at 365 nm followed by measuring UV absorbance of 13(S)-HpODE at 234 nm over 16 mins; details: TDE = time-dependent effect; in short: as §2
[11] = molecular target: T1, Polyunsaturated fatty acid lipoxygenase ALOX15 (Homo sapiens); test: Inhibition of recombinant human 15-LOX-1 expressed in Escherichia coli BL21(DE3) assessed as residual activity at 15 uM preincubated in darkness followed by measuring UV absorbance of 13(S)-HpODE at 234 nm over 16 mins; in short: as §2
[12] = molecular target: T1, Polyunsaturated fatty acid lipoxygenase ALOX15 (Homo sapiens); test: Inhibition of recombinant human 15-LOX-1 expressed in Escherichia coli BL21(DE3) assessed as residual activity at 50 uM using linoleic acid as substrate preincubated for 10 mins followed by substrate addition
In short: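 h-15-LOX-1 (1:100 enzyme stock, 1:400 final) preincubated 10 min at room temperature with inhibitor in 25 mM HEPES pH 7.4, then linoleic acid added to 25 µM final (inhibitor 50 µM final). 13(S)-HpODE formation read as A234 over time, rate taken from linear part within first 16 min; no-inhibitor = 100%, no-enzyme = 0%. Triplicate.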

[13] = molecular target: T1, Polyunsaturated fatty acid lipoxygenase ALOX15 (Homo sapiens); test: Inhibition of recombinant human 15-LOX-1 expressed in Escherichia coli BL21(DE3) at 15 uM preincubated with UV light at 254 nm for 2 to 10 mins followed by measuring UV absorbance of 13(S)-HpODE at 234 nm over 16 mins; in short: as §1
[14] = molecular target: T1, Polyunsaturated fatty acid lipoxygenase ALOX15 (Homo sapiens); test: Uncompetitive inhibition of recombinant human 15-LOX-1 expressed in Escherichia coli BL21(DE3) assessed as enzyme apparent Vmax at 8 uM using linoleic acid as substrate preincubated for 10 mins followed by substrate addition by Lineweaver-Burk plot analysis (reference value: 106.10 +/- 40.95 abs/hr)
[15] = molecular target: T1, Polyunsaturated fatty acid lipoxygenase ALOX15 (Homo sapiens); test: Inhibition of recombinant human 15-LOX-1 expressed in Escherichia coli BL21(DE3) at 15 uM preincubated in light followed by measuring UV absorbance of 13(S)-HpODE at 234 nm over 16 mins; details: TDE = time-dependent effect; in short: as §2
[16] = molecular target: T1, Polyunsaturated fatty acid lipoxygenase ALOX15 (Homo sapiens); test: Uncompetitive inhibition of recombinant human 15-LOX-1 expressed in Escherichia coli BL21(DE3) assessed as enzyme apparent Vmax at 6 uM using linoleic acid as substrate preincubated for 10 mins followed by substrate addition by Lineweaver-Burk plot analysis (reference value: 106.10 +/- 40.95 abs/hr)
[17] = compound: Nc1[nH]c(C(=O)c2ccccc2)c(-c2ccc(Cl)cc2Cl)c1C(=O)c1ccc(Cl)c(Cl)c1; test: Uncompetitive inhibition of recombinant human 15-LOX-1 expressed in Escherichia coli BL21(DE3) assessed as apparent Km for substrate at 6 uM using linoleic acid as substrate preincubated for 10 mins followed by substrate addition by Lineweaver-Burk plot analysis (reference value: 32.67 +/- 12.23 uM)
[18] = compound: Nc1[nH]c(C(=O)c2ccccc2)c(-c2ccc(Cl)cc2Cl)c1C(=O)c1ccc(Cl)c(Cl)c1; test: Uncompetitive inhibition of recombinant human 15-LOX-1 expressed in Escherichia coli BL21(DE3) assessed as apparent Km for substrate at 8 uM using linoleic acid as substrate preincubated for 10 mins followed by substrate addition by Lineweaver-Burk plot analysis (reference value: 32.67 +/- 12.23 uM)

Row | Molecule | inhibition [1] | Activity [2] | CC50 [2] | Activity [3] | Activity [4] | inhibition [5] | IC50 [6] | Activity [7] | Activity [8] | inhibition [9] | inhibition [10] | Activity [11] | Activity [12] | inhibition [13] | Vmax(app) [14] | inhibition [15] | Vmax(app) [16] | Km [17] | Km [18]
1 | Nc1[nH]c(C(=O)c2ccccc2)c(-c2ccc(Cl)cc2Cl)c1C(=O)c1cccc(Cl)c1 | inactive | Dose-dependent effect | 0.69 µM | Active | Active | Tde | 6.9 µM | 80% | Active | Tde |  |  |  |  |  |  |  |  | 
2 | Nc1[nH]c(C(=O)c2ccccc2)c(-c2ccc(Cl)cc2Cl)c1C(=O)c1ccc(Cl)c(Cl)c1 |  | Dose-dependent effect | 0.55 µM |  |  |  | 12.8 µM |  |  |  | Tde | 80% | 40.8% | inactive | 47.2 abs/hr | Tde | 68.2 abs/hr |  | 
3 | B1 |  |  |  |  |  |  |  |  |  |  |  |  |  |  |  |  |  | 24 µM | 20 µM
